Test results taken from ChEMBL document CHEMBL1152649, “Synthesis, cytotoxicity and human telomerase inhibition activities of a series of 1,2-heteroannelated anthraquinones and anthra[1,2-d]imidazole-6,11-dione homologues” (2009).

Key:
[1] = Cytotoxicity against human H1299 cells at 1 uM after 48 hrs by MTT assay; type: functional; details: NCI-H1299, 48 h
Outline: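 H1299 non-small cell lung cancer cells were grown in RPMI 1640 with 10% FBS, penicillin and streptomycin at 37 °C under 5% CO2. About 2 × 10³ cells per well were seeded and left 24 h. Compounds were dissolved fresh in DMSO, diluted into complete medium and applied for 48 h. MTT was then added for 4 h at 37 °C, followed by lysis buffer (20% SDS, 50% DMF) for 16 h, and absorbance was read at 550 nm.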

A549 = assay: Antiproliferative activity against human A549 cells assessed as cell growth at 10 uM; type: functional; details: read-out: Activity
Outline: (§1)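 NCI 60 cell line panel, single-dose screen (10^-5 M) run by the developmental therapeutics program protocol. Results are given as growth percent of treated cells relative to untreated control cells for each line.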

HOP-62 = assay: Antiproliferative activity against human HOP62 cells assessed as cell growth at 10 uM; type: functional; details: read-out: Activity; outline: as §1
[2] = Antiproliferative activity against human Hs 578T cells assessed as cell growth at 10 uM; type: functional; details: read-out: Activity; outline: as §1
OVCAR-3 [3] = assay: Antiproliferative activity against human OVCAR-3 cells assessed as cell growth at 10 uM; type: functional; details: read-out: Activity; outline: as §1
OVCAR-4 = assay: Antiproliferative activity against human OVCAR4 cells assessed as cell growth at 10 uM; type: functional; details: read-out: Activity; outline: as §1
CCRF-CEM = assay: Antiproliferative activity against human CCRF-CEM cells assessed as cell growth at 10 uM; type: functional; details: read-out: Activity; outline: as §1
786-0 = assay: Antiproliferative activity against human 786-0 cells assessed as cell growth at 10 uM; type: functional; details: read-out: Activity; outline: as §1
A498 = assay: Antiproliferative activity against human A498 cells assessed as cell growth at 10 uM; type: functional; details: read-out: Activity; outline: as §1
TK-10 = assay: Antiproliferative activity against human TK10 cells assessed as cell growth at 10 uM; type: functional; details: read-out: Activity
Outline: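 NCI 60 cell line panel, single dose (10^-5 M), run per the Developmental Therapeutics Program protocol (one dose mean graph). Each result is the growth percentage of treated cells relative to untreated control cells.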

M14 = assay: Antiproliferative activity against human M14 cells assessed as cell growth at 10 uM; type: functional; details: read-out: Activity; outline: as §1
Malme-3M = assay: Antiproliferative activity against human MALME-3M cells assessed as cell growth at 10 uM; type: functional; details: read-out: Activity; outline: as §1
SK-MEL-28 [4] = assay: Antiproliferative activity against human SK-MEL-28 cells assessed as cell growth at 10 uM; type: functional; details: read-out: Activity; outline: as §1
PC-3 [5] = assay: Antiproliferative activity against human PC3 cells assessed as cell growth at 10 uM; type: functional; details: read-out: Activity; outline: as §1
SNB-19 = assay: Antiproliferative activity against human SNB19 cells assessed as cell growth at 10 uM; type: functional; details: read-out: Activity; outline: as §1
HCT-15 [6] = assay: Antiproliferative activity against human HCT15 cells assessed as cell growth at 10 uM; type: functional; details: read-out: Activity; outline: as §1
KM12 [7] = assay: Antiproliferative activity against human KM12 cells assessed as cell growth at 10 uM; type: functional; details: read-out: Activity; outline: as §1
[8] = target: Telomerase reverse transcriptase (Homo sapiens) (UniProt O14746); assay: Inhibition of TERT in human H1299 cells assessed as residual transcriptional activity at 100 uM after 24 hrs by SEAP reporter gene assay; values are per cent of control
MDA-MB-231 = assay: Growth inhibition of human MDA-MB-231 cells; type: functional
Outline: (§2)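 NCI 60 cancer cell line screen run per the Developmental Therapeutics Program protocol. Dose–response curves were plotted against log10 drug concentration for each cell line within its subpanel, and mean graph midpoint values were calculated.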

[9] = Growth inhibition of human Hs 578T cells; type: functional; outline: as §2
HL-60(TB) = assay: Growth inhibition of human HL-60(TB) cells; type: functional
Outline: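 NCI 60-cell-line panel run under the Developmental Therapeutics Program protocol. Dose-response curves are plotted against log10 drug concentration for each cell line within its subpanel, and GI50 is read from these curves.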

MOLT-4 = assay: Growth inhibition of human MOLT4 cells; type: functional; outline: as §2
HOP-92 = assay: Growth inhibition of human HOP92 cells; type: functional; outline: as §2
NCI-H226 = assay: Growth inhibition of human NCI-H226 cells; type: functional; outline: as §2
NCI-H23 = assay: Growth inhibition of human NCI-H23 cells; type: functional; outline: as §2
COLO 205 = assay: Growth inhibition of human COLO205 cells; type: functional; outline: as §2
HCC 2998 = assay: Growth inhibition of human HCC2998 cells; type: functional; outline: as §2
HCT-15 [10] = assay: Growth inhibition of human HCT15 cells; type: functional; outline: as §2
KM12 [11] = assay: Growth inhibition of human KM12 cells; type: functional; outline: as §2
SF-268 = assay: Growth inhibition of human SF268 cells; type: functional
Outline: (§3)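 Assayed in the NCI 60 human cancer cell line panel under the Developmental Therapeutics Program protocol. For each line, dose–response curves were plotted against log10 drug concentration. In the one-dose screen at 10^-5 M, growth was given as percent of untreated control cells, and mean graph midpoint values were averaged.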

LOX IMVI = assay: Growth inhibition of human LOXIMVI cells; type: functional; outline: as §2
SK-MEL-28 [12] = assay: Growth inhibition of human SK-MEL-28 cells; type: functional; outline: as §3
OVCAR-3 [13] = assay: Growth inhibition of human OVCAR-3 cells; type: functional; outline: as §2
OVCAR-8 = assay: Growth inhibition of human OVCAR8 cells; type: functional; outline: as §2
SK-OV-3 = assay: Growth inhibition of human SKOV3 cells; type: functional; outline: as §3
ACHN = assay: Growth inhibition of human ACHN cells; type: functional; outline: as §2
UO-31 = assay: Growth inhibition of human UO31 cells; type: functional; outline: as §3
PC-3 [14] = assay: Growth inhibition of human PC3 cells; type: functional; outline: as §3
[15] = read-out: LC50 (the source's name)

Telomerase reverse transcriptase (Homo sapiens), sequence (O14746 whole entry): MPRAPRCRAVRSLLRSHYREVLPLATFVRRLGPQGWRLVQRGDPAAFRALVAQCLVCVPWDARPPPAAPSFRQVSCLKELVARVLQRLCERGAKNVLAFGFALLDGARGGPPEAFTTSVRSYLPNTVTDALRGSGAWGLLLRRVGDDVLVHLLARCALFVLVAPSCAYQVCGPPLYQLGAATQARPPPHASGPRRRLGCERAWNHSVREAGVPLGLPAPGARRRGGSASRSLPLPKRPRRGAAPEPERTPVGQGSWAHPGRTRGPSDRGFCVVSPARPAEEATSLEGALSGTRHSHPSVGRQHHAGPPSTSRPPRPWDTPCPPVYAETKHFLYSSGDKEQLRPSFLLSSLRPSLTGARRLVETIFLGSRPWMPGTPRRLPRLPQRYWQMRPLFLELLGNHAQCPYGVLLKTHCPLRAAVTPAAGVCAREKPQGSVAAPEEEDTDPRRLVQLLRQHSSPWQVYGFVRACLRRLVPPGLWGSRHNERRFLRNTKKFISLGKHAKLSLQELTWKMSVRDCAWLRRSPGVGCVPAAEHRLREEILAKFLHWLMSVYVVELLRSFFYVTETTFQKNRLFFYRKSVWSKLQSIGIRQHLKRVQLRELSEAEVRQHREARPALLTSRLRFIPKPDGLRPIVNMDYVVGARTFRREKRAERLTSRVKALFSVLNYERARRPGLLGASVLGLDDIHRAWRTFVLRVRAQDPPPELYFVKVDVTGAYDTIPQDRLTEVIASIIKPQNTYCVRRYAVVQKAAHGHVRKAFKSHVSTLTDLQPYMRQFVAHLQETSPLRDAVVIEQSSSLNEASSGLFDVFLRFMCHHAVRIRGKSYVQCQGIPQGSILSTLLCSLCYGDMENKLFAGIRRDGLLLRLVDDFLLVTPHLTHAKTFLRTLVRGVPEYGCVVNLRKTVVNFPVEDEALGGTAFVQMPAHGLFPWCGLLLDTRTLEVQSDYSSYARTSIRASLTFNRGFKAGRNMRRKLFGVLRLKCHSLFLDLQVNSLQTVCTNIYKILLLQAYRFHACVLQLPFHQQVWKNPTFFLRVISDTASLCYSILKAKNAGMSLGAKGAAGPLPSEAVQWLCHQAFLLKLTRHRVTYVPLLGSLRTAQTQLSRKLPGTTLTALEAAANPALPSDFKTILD

Compound: O=C1c2ccccc2C(=O)c2c1ccc1nc(-c3ccc(Br)cc3)[nH]c21
- viability at 1 µM [1]: 96%
- growth at 10 µM (A549): 95%
- growth at 10 µM (HOP-62): 104%
- growth at 10 µM [2]: 181%
- growth at 10 µM (OVCAR-3 [3]): 100%
- growth at 10 µM (OVCAR-4): 94.1%
- growth at 10 µM (CCRF-CEM): 98.7%
- growth at 10 µM (786-0): 111%
- growth at 10 µM (A498): 117%
- growth at 10 µM (TK-10): 280%
- growth at 10 µM (M14): 102%
- growth at 10 µM (Malme-3M): 224%
- growth at 10 µM (SK-MEL-28 [4]): 131%
- growth at 10 µM (PC-3 [5]): 88.7%
- growth at 10 µM (SNB-19): 101%
- growth at 10 µM (HCT-15 [6]): 96.6%
- growth at 10 µM (KM12 [7]): 102%
- residual activity [8]: 36%

Compound: CN(C)c1ccc(-c2nc3ccc4c(c3[nH]2)C(=O)c2ccccc2C4=O)cc1
- viability at 1 µM [1]: 88%
- growth at 10 µM (A549): 113%
- growth at 10 µM (HOP-62): 102%
- growth at 10 µM [2]: 109%
- growth at 10 µM (OVCAR-3 [3]): 111%
- growth at 10 µM (OVCAR-4): 98.3%
- growth at 10 µM (CCRF-CEM): 63.9%
- growth at 10 µM (786-0): 109%
- growth at 10 µM (A498): 86.1%
- growth at 10 µM (TK-10): 116%
- growth at 10 µM (M14): 113%
- growth at 10 µM (Malme-3M): 110%
- growth at 10 µM (SK-MEL-28 [4]): 96.8%
- growth at 10 µM (PC-3 [5]): 82.4%
- growth at 10 µM (SNB-19): 127%
- growth at 10 µM (HCT-15 [6]): 107%
- growth at 10 µM (KM12 [7]): 98%
- residual activity [8]: 21%

Compound: CCc1nc2ccc3c(c2[nH]1)C(=O)c1ccccc1C3=O
- GI50 (MDA-MB-231): 8.86 µM
- TGI (MDA-MB-231): > 100 µM
- GI50 [9]: > 100 µM
- TGI [9]: > 100 µM
- viability at 1 µM [1]: 88%
- growth at 10 µM (A549): 68.2%
- growth at 10 µM (HOP-62): 97.7%
- growth at 10 µM [2]: -18.6%
- growth at 10 µM (OVCAR-3 [3]): 78.2%
- growth at 10 µM (OVCAR-4): 48.8%
- growth at 10 µM (CCRF-CEM): 45.4%
- growth at 10 µM (786-0): 76.6%
- growth at 10 µM (A498): 28.9%
- growth at 10 µM (TK-10): 33.8%
- growth at 10 µM (M14): 60.1%
- growth at 10 µM (Malme-3M): 56.9%
- growth at 10 µM (SK-MEL-28 [4]): 86.8%
- growth at 10 µM (PC-3 [5]): 48.5%
- growth at 10 µM (SNB-19): 74.9%
- GI50 (HL-60(TB)): 2720 nM
- TGI (HL-60(TB)): 64.1 µM
- CC50 (HL-60(TB); [15]): > 100 µM
- GI50 (MOLT-4): 4.22 µM
- TGI (MOLT-4): > 100 µM
- CC50 (MOLT-4; [15]): > 100 µM
- GI50 (HOP-92): 9.84 µM
- TGI (HOP-92): 7.58 µM
- CC50 (HOP-92; [15]): > 100 µM
- GI50 (NCI-H226): 2460 nM
- TGI (NCI-H226): > 100 µM
- CC50 (NCI-H226; [15]): > 100 µM
- GI50 (NCI-H23): 12.1 µM
- TGI (NCI-H23): > 100 µM
- CC50 (NCI-H23; [15]): > 100 µM
- GI50 (COLO 205): 8.95 µM
- TGI (COLO 205): > 100 µM
- CC50 (COLO 205; [15]): > 100 µM
- GI50 (HCC 2998): 18.8 µM
- TGI (HCC 2998): > 100 µM
- CC50 (HCC 2998; [15]): > 100 µM
- GI50 (HCT-15 [10]): 3.39 µM
- TGI (HCT-15 [10]): > 100 µM
- CC50 (HCT-15 [10]; [15]): > 100 µM
- GI50 (KM12 [11]): 7.69 µM
- TGI (KM12 [11]): > 100 µM
- CC50 (KM12 [11]; [15]): > 100 µM
- GI50 (SF-268): 20.3 µM
- TGI (SF-268): > 1 mM
- CC50 (SF-268; [15]): > 100 µM
- GI50 (LOX IMVI): 4.56 µM
- TGI (LOX IMVI): > 100 µM
- CC50 (LOX IMVI; [15]): > 100 µM
- GI50 (SK-MEL-28 [12]): > 100 µM
- TGI (SK-MEL-28 [12]): > 100 µM
- CC50 (SK-MEL-28 [12]; [15]): > 100 µM
- GI50 (OVCAR-3 [13]): 16.5 µM
- TGI (OVCAR-3 [13]): > 100 µM
- CC50 (OVCAR-3 [13]; [15]): > 100 µM
- GI50 (OVCAR-8): 23.2 µM
- TGI (OVCAR-8): > 100 µM
- CC50 (OVCAR-8; [15]): > 100 µM
- GI50 (SK-OV-3): 2590 nM
- TGI (SK-OV-3): > 100 µM
- CC50 (SK-OV-3; [15]): > 100 µM
- GI50 (ACHN): 3.29 µM
- TGI (ACHN): > 100 µM
- CC50 (ACHN; [15]): > 100 µM
- GI50 (UO-31): 1330 nM
- TGI (UO-31): > 100 µM
- CC50 (UO-31; [15]): > 100 µM
- GI50 (PC-3 [14]): 28.2 µM
- TGI (PC-3 [14]): > 100 µM
- CC50 (PC-3 [14]; [15]): > 100 µM
- growth at 10 µM (HCT-15 [6]): 42.2%
- growth at 10 µM (KM12 [7]): 72.9%
- residual activity [8]: 25%
